Measured values collected from several papers.
Compare with care: the assays were run in different laboratories.
Read-out: enzyme activity
Action: inhibitor
SRC: Proto-oncogene tyrosine-protein kinase Src (SRC, Homo sapiens, UniProt P12931)

SMILES | target | technique | tested at | remaining activity [%]
Cc1ccc(NC(=O)c2ccc(C)c(C(F)(F)F)c2)cc1C#Cc1nn(C2CCC(O)CC2)c2ncnc(N)c12 (stereo not drawn) | SRC |  | 10 µM | 0
Oc1cccc(-c2nc(N3CCOCC3)c3oc4ncccc4c3n2)c1 | SRC |  | 10 µM | 99
CCN(CC)c1ccc(C2=NNC(=O)CC2C)cc1[N+](=O)[O-] (stereo not drawn) | SRC |  | 10 µM | 94
O=C(Nc1cnn(-c2csc(C(=O)NC3COC3)c2)c1)Nc1ccccc1Cl | SRC |  | 5 µM | 91.1
O=c1cc(-c2cccc3c2Sc2ccccc2S3)oc(N2CCOCC2)c1 | SRC |  | 0.5 µM | 106
COc1cc(Nc2cnc(C#N)c(O[C@H](C)CN(C)C)n2)ncc1-c1cnn(C)c1 | SRC | radiometric | 1 µM | 81
Cc1sc(C(=O)NC2COC2)cc1-n1cc(NC(=O)Nc2c(F)cccc2Cl)cn1 | SRC |  | 10 µM | 96.6
CCCOc1ccc(OC)c(F)c1C(=O)c1ccc(C(=O)N[C@@H]2CNC[C@H]2NC(=O)c2ccc3[nH]ncc3c2)cc1 | Proto-oncogene tyrosine-protein kinase Src (SRC, Homo sapiens, UniProt P12931, T341M) |  | 10 µM | 53
Cc1[nH]c(/C=C2\C(=O)Nc3ccc(F)cc32)c(C)c1C(=O)N[C@H]1CCN(C(=O)N(C)C)C1 | SRC |  | 1 µM | 89
CC(C)(C)c1nc2c(s1)c1nc(N)ncc1c1ccc(NS(=O)(=O)c3c(F)cccc3F)c(F)c12 | SRC | radiometric | 1 µM | 89
CC(C)(C)C(=O)c1sc(NC2CCCCC2)nc1N | SRC |  | 10 µM | 99
Cn1c(=O)n(-c2ccc(C(C)(C)C#N)cc2)c2c3cc(-c4cnc5ccccc5c4)ccc3ncc21 | SRC |  | 10 µM | 121
